Results taken from ChEMBL document CHEMBL3872255, “Design, synthesis and analgesic/anti-inflammatory evaluation of novel diarylthiazole and diarylimidazole derivatives towards selective COX-1 inhibitors with better gastric profile” (Bioorg Med Chem, 2017).
Active and inactive are the calls of the source. The rule behind the calls is not given here.

What was measured:
Mus musculus [1] = species on record: Mus musculus; assay: Analgesic activity in mouse assessed as decrease in number of acetic acid-induced writhing pretreated for 1 hr followed by acetic acid challenge measured between 5 to 20 mins after acetic acid injection; type: functional
Procedure, shortened: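 Groups of five mice received test compound; 1 h later, 0.6% acetic acid (0.01 ml/g) was injected intraperitoneally. Writhes were counted for 15 min, from minute 5 to 20 after injection. Activity was taken as the reduction in writhing count. Diclofenac 6 mg/kg was the reference. Data are mean ± S.D., N=5, analysed by one-way ANOVA with Dunnett test.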

Rattus norvegicus [2] = assay: Anti-inflammatory activity against carrageenan-induced paw edema in albino rat assessed as inhibition of paw edema at 100 mg/kg, po pretreated for 1 hr followed by carrageenan challenge measured after 1 to 7 hrs relative to control; type: functional
Rattus norvegicus [3] = assay: Anti-inflammatory activity against carrageenan-induced paw edema in albino rat assessed as paw thickness at 100 mg/kg, po pretreated for 1 hr followed by carrageenan challenge measured at 7 hrs post carrageenan challenge (reference value: 0.464 +/- 0.023 mm); type: functional
Rattus norvegicus [4] = assay: Anti-inflammatory activity against carrageenan-induced paw edema in albino rat assessed as paw thickness at 100 mg/kg, po pretreated for 1 hr followed by carrageenan challenge measured at 3 hrs post carrageenan challenge (reference value: 0.401 +/- 0.019 mm); type: functional
Rattus norvegicus [5] = assay: Anti-inflammatory activity against carrageenan-induced paw edema in albino rat assessed as paw thickness at 100 mg/kg, po pretreated for 1 hr followed by carrageenan challenge measured at 1 hr post carrageenan challenge (reference value: 0.394 +/- 0.220 mm); type: functional
[6] = molecular target: T1, Prostaglandin G/H synthase 1 (Ovis aries, UniProt P05979); assay: Inhibition of ovine COX-1 assessed as reduction in oxidation of TMPD using arachidonic acid as substrate preincubated for 5 mins followed by substrate and TMPD addition measured after 5 mins by colorimetric assay
T1 sequence (P05979 whole entry): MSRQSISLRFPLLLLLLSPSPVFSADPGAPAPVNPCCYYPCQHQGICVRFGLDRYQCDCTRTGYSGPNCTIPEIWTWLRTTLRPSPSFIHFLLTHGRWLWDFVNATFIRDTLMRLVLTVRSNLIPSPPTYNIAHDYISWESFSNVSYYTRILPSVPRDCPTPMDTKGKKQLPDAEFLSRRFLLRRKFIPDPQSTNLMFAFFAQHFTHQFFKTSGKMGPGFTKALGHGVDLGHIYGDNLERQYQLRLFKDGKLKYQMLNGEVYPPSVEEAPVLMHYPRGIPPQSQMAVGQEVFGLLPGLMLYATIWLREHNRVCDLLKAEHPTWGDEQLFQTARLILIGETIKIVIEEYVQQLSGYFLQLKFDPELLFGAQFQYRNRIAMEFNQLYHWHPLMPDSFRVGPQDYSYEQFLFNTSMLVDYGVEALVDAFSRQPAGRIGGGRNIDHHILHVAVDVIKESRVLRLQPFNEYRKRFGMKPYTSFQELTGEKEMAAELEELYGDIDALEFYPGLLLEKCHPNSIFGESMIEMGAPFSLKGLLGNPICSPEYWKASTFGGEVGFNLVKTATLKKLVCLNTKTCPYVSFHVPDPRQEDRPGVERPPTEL

[7] = Ulcerogenic effect in albino rat assessed as ulcer index […], po administered 2 to 3 days; type: toxicity, organism-based; details: in vivo
Procedure, shortened: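 Rats were fasted 2 h, fed 2 h, then fasted 20 h, with further doses on days 2 and 3. Stomachs were rinsed in 0.9% saline and lesions scored 0-4. Ulcer index = %incidence/10 + average severity + average ulcer number.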

Mus musculus [8] = species on record: Mus musculus; assay: Analgesic activity in mouse assessed as number of acetic acid-induced writhing pretreated for 1 hr followed by acetic acid challenge measured between 5 to 20 mins after acetic acid injection; type: functional
Procedure, shortened: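 Groups of five mice. Test compound given 1 h before i.p. injection of 0.6% acetic acid, 0.01 ml/g. Writhing movements counted for 15 min, from the 5th to the 20th min after injection. Diclofenac 6 mg/kg served as reference. Activity is taken as the reduction in number of writhings; mean ± S.D., N=5.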

Rattus norvegicus [9] = assay: Anti-inflammatory activity against carrageenan-induced paw edema in albino rat assessed as paw thickness at 60 mg/kg, po pretreated for 1 hr followed by carrageenan challenge measured at 3 hrs post carrageenan challenge (reference value: 0.401 +/- 0.019 mm); type: functional
Rattus norvegicus [10] = assay: Anti-inflammatory activity against carrageenan-induced paw edema in albino rat assessed as paw thickness at 60 mg/kg, po pretreated for 1 hr followed by carrageenan challenge measured at 7 hrs post carrageenan challenge (reference value: 0.464 +/- 0.023 mm); type: functional
Rattus norvegicus [11] = assay: Anti-inflammatory activity against carrageenan-induced paw edema in albino rat assessed as inhibition of paw edema at 60 mg/kg, po pretreated for 1 hr followed by carrageenan challenge measured after 1 to 7 hrs relative to control; type: functional
Rattus norvegicus [12] = assay: Anti-inflammatory activity against carrageenan-induced paw edema in albino rat assessed as paw thickness at 60 mg/kg, po pretreated for 1 hr followed by carrageenan challenge measured at 1 hr post carrageenan challenge (reference value: 0.394 +/- 0.220 mm); type: functional

SMILES | Activity (Mus musculus [1]) | inhibition in vivo at 100 mg/kg (Rattus norvegicus [2]) | Activity (Rattus norvegicus [3]) | Activity (Rattus norvegicus [4]) | Activity (Rattus norvegicus [5]) | IC50 [6] | UI [7] | Activity (Mus musculus [8]) | Activity (Rattus norvegicus [9]) | Activity (Rattus norvegicus [10]) | inhibition in vivo at 60 mg/kg (Rattus norvegicus [11]) | Activity (Rattus norvegicus [12])
COc1ccc(-c2nc(NCC(=O)N3CCOCC3)sc2-c2ccc(OC)cc2)cc1 | Active | 54.5% | 0.213 mm | 0.19 mm | 0.17 mm | 4.01 µM |  |  |  |  |  | 
COc1ccc(-c2ncn(CC(=O)N3CCN(C)CC3)c2-c2ccc(OC)cc2)cc1 | Active | 58.8% | 0.152 mm | 0.191 mm | 0.17 mm | 3.06 µM |  |  |  |  |  | 
O=C(Cn1cnc(-c2ccccc2)c1-c1ccccc1)N1CCOCC1 | Active | 54.5% | 0.218 mm | 0.186 mm | 0.166 mm | 6.32 µM |  |  |  |  |  | 
COc1ccc(-c2nc(NCC(=O)N3CCCCC3)sc2-c2ccc(OC)cc2)cc1 |  |  |  |  |  | 6.01 µM |  |  |  |  |  | 
COc1ccc2c(c1)c(CC(=O)O)c(C)n2C(=O)c1ccc(Cl)cc1 [INDOMETHACIN] |  |  |  |  |  |  | 19.5 |  |  |  |  | 
O=C(Cn1cnc(-c2ccccc2)c1-c1ccccc1)N1CCCCC1 |  |  |  |  |  | 8.51 µM |  |  |  |  |  | 
COc1ccc(-c2ncn(CC(=O)N3CCCCC3)c2-c2ccc(OC)cc2)cc1 |  |  |  |  |  | 7.34 µM |  |  |  |  |  | 
COc1ccc(-c2ncn(CC(=O)N3CCOCC3)c2-c2ccc(OC)cc2)cc1 | Active | 60.8% | 0.19 mm | 0.159 mm | 0.146 mm | 5.09 µM |  |  |  |  |  | 
O=C(O)Cn1cnc(-c2ccccc2)c1-c1ccccc1 |  | 53.8% | 0.235 mm | 0.189 mm | 0.161 mm | 0.67 µM | 13.3 | 10.67 - 14.4 |  |  |  | 
O=C(O)CNc1nc(-c2ccccc2)c(-c2ccccc2)s1 |  | 54% | 0.231 mm | 0.185 mm | 0.166 mm | 0.42 µM | 9.39 |  |  |  |  | 
COc1ccc(-c2ncn(CC(=O)O)c2-c2ccc(OC)cc2)cc1 |  | 57% | 0.215 mm | 0.18 mm | 0.149 mm | 0.54 µM | 9.75 | 10.67 - 14.4 |  |  |  | 
CN1CCN(C(=O)CNc2nc(-c3ccccc3)c(-c3ccccc3)s2)CC1 | Active | 54.3% | 0.205 mm | 0.197 mm | 0.173 mm | 3.04 µM |  |  |  |  |  | 
CN1CCN(C(=O)Cn2cnc(-c3ccccc3)c2-c2ccccc2)CC1 | Active | 60.5% | 0.182 mm | 0.168 mm | 0.147 mm | 4.17 µM |  |  |  |  |  | 
O=C(O)Cc1ccccc1Nc1c(Cl)cccc1Cl [DICLOFENAC] |  |  |  |  |  |  |  | 24 | 0.06 mm | 0.04 mm | 84.5% | 0.09 mm
O=C(CNc1nc(-c2ccccc2)c(-c2ccccc2)s1)N1CCOCC1 | Active | 59.8% | 0.192 mm | 0.167 mm | 0.148 mm | 5.76 µM |  |  |  |  |  | 
COc1ccc(-c2nc(NCC(=O)O)sc2-c2ccc(OC)cc2)cc1 |  |  | 0.251 mm | 0.213 mm | 0.165 mm | 0.32 µM | 8.5 | 10.67 - 14.4 |  |  |  | 
O=C(CNc1nc(-c2ccccc2)c(-c2ccccc2)s1)N1CCCCC1 |  |  |  |  |  | 7.99 µM |  |  |  |  |  | 
COc1ccc(-c2nc(NCC(=O)N3CCN(C)CC3)sc2-c2ccc(OC)cc2)cc1 | Active | 61.9% | 0.172 mm | 0.163 mm | 0.144 mm | 2.72 µM |  |  |  |  |  | 
